SIAE inh: inhibitors of human sialic acid acetylesterase SIAE. SIAE FP-Rh probe binding, fluorescence polarization. 370,000 compounds, 0.69% hits. inhibition, % at 9.66 µM;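 active = inhibition above a cutoff: mean of compounds within the control limits plus 3 SD of those, cut at about 17% in these data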;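 note: 0% = plate median of compound wells and 100% = probe without SIAE protein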
Target sequence (Q9HAT2 whole entry, looked up): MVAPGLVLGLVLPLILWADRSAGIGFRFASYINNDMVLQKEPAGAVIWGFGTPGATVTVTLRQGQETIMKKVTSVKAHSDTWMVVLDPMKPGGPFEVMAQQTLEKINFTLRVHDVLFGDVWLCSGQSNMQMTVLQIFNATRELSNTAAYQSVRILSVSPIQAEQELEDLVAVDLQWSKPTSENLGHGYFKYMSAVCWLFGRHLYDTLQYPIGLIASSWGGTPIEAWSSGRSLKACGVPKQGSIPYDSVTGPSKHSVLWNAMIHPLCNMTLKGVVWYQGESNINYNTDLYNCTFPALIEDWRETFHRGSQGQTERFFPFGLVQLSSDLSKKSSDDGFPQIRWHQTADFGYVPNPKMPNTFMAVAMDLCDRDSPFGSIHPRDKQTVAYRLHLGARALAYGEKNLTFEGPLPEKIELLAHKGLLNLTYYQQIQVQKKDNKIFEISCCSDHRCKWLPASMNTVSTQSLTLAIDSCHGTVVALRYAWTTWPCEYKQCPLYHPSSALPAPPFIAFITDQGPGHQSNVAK
ABHD4 inh: inhibitors of mouse ABHD4 | Q8VD66 | purified mABHD4, FP-Rh probe fluorescence polarization | inhibition, % at 8.92 µM | 370,000 compounds, 0.54% hits | AID 720543;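 active = inhibition exceeding the mean over every tested compound plus 3 SD, cut at about 30% in these data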;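 note: 0% = plate median of compound wells and 100% = S159A mutant with DMSO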
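System: mouse ABHD4 enzyme, wild type / Medium: HEPES pH 7.0, NaCl, Pluronic buffer / Reagent: FP-Rh activity-based fluorescent probe / Control set: S159A mutant high control, sample median low control / Detection: fluorescence polarization with parallel and perpendicular emission, 525/598 nm / Schedule: 45 min + 60 min at 25 °C / Compound dosing: 8.92 µM, single dose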
HTRA1 inhibitor: blocks human HTRA1 serine peptidase; Q92743; recombinant HTRA1, FP-rhodamine activity-based probe, fluorescence polarization; inhibition, % at 5.96 µM; 340,000 compounds, 0.5% hits; in the data active = inhibition above about 36%;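 note: 0% = enzyme with DMSO and 100% = wells lacking enzyme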
Tn6 DDE FP: DD(E)-Tn6 binding inhibition, primary FP screen. inhibition, % at 8.3 µM. P02675. Fibrin DD(E) TRITC-Tn6 fluorescence polarization displacement. 370,000 compounds, 0.21% hits. AID 720509;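 active = inhibition above a per-campaign cutoff: mean of compounds within control limits plus 3 SD, cut at about 15% in these data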;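 note: 0% = median of all compound wells on the plate and 100% = blocking peptide control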
TCR CD3 inh: inhibitors of human TCR-CD3 interaction. TAMRA-labeled TCR probe fluorescence, biochemical. inhibition, % at 9.4 µM. 360,000 compounds, 0.37% hits. AID 651800; in the data active = inhibition above about 19%;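 note: recombinant mutant TCR 2C K166C tagged with TAMRA read by polarization; 0% = receptor in buffer alone and 100% = receptor with positive control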
Tn7 DDE FP: disrupts Tn7 cyclic peptide binding to fibrin D-Dimer-E complex; FP displacement of FITC-Tn7 peptide from fibrin DD(E); 0% = median of compound wells per plate; P02675; AID 720508; 370,000 compounds, 0.13% hits; inhibition, % at 8.3 µM;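 active = inhibition above the mean of compounds falling within the control limits plus 3 SD of them, cut at about 14% in these data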;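 note: 0% = plate median of compound wells and 100% = 10 µM Aha-Tn7 peptide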
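Assay system: human fibrin DD(E) protein / Input: 2 µM fibrin DD(E) / Benchmarks: high control of 10 µM Aha-Tn7 peptide / Measured by: fluorescence polarization of the labelled Tn7 tracer / Medium: Tris buffer with calcium and detergent, pH 7.8 / Timing: 10 min compound pre-incubation, 3 h probe incubation at room temperature / Repeats: one replicate per compound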
DDE Tn6 FP ctr: DD(E)-Tn6 binding inhibition, counter-screen. shares compounds with Tn6 DDE FP. Fibrin DD(E), TRITC-Tn6 fluorescence polarization displacement; 0% = median of compound wells, not DMSO. inhibition, % at 8.3 µM. 680 compounds, 2% hits;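 active = inhibition above the mean of test compounds lying between the control limits plus 3 SD of those, cut at about 14% in these data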;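 note: 0% = median of compound wells and 100% = wells with Aha-Tn7 blocking peptide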
DDE Tn6 confirm: DD(E)-Tn6 binding inhibition, FP confirmation | shares compounds with Tn6 DDE FP | FP displacement of TRITC-Tn6 peptide from DD(E); 0% = per-plate median of test wells | inhibition, % at 8.3 µM | 680 compounds, 10% hits | AID 720631;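 active = inhibition above the mean of compounds lying within the control limits plus 3 SD, cut at about 16% in these data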;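 note: 100% = high control wells holding a competing inhibitor peptide at 10 µM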
mABHD4 conf: confirmation of mouse ABHD4 inhibitors; shares compounds with ABHD4 inh; purified mABHD4, FP-Rh probe fluorescence polarization; inhibition, % at 8.92 µM; 1,800 compounds, 55% hits; AID 720658;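 active = mean inhibition across replicates above the hit cutoff set in the primary screen, cut at about 30% in these data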;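 note: 0% = wild-type ABHD4 with DMSO and 100% = catalytically dead S159A mutant with DMSO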
SIAE confirm: confirmation of human SIAE inhibitors; SIAE FP-Rh activity-based probe, fluorescence polarization; shares compounds with SIAE inh; AID 1117263; 2,300 compounds, 13% hits; inhibition, % at 9.66 µM;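 active = mean inhibition of the replicates above the hit cutoff set in the primary screen, cut at about 17% in these data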;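 note: 0% = SIAE with DMSO and probe and 100% = probe without SIAE; inhibitors lower polarization as more probe stays unbound to SIAE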
Starred values were filed as active, the others as inactive; x = no result shown; + = active, no number; ! = not active in a repeat. Hits are enriched below; roughly 1.8% of the tested compounds scored in any of these assays.

SMILES	SIAE inh	ABHD4 inh	HTRA1 inhibitor	Tn6 DDE FP	TCR CD3 inh	Tn7 DDE FP	DDE Tn6 FP ctr	DDE Tn6 confirm	others
CCN(C(=O)CN1CCN(c2nc(-c3ccccc3)cs2)CC1)c1ccccc1C	3	7	x	4	x	-4	x	x
Oc1ccccc1N=Cc1sc2ccccc2c1Cl	12	32*	6	2	6	-5	x	x	mABHD4 conf=-6
CCN(CC)c1ccc2cc(C(N)=O)c(=O)oc2c1	10	41*	10	20*	11	-8	1	0	mABHD4 conf=4
O=C(Cn1cc([N+](=O)[O-])cn1)N1CCc2ccccc2C1	0	1	8	15*	2	6	-7	-10
c1cc(CNc2ccc3c(c2)OCO3)ccn1	19*	19	16	16*	17	6	-1	-3	SIAE confirm=4
NS(=O)(=O)c1ccc(NC(=O)COC(=O)/C(=C/c2cccs2)c2cccs2)cc1	-26	-51	-42	19*	11	-3	0	1
O=C(CN1C2CCCC1CC(NC(=O)C1CCCCC1)C2)NCc1ccc(F)cc1 (stereo not drawn)	4	5	-5	16*	-3	-3	1	-3
c1ccc2c(c1)ncn2CCC1CCCCC1	-8	-3	-3	18*	1	7	8	2
CCn1c(NCc2ccc3c(c2)OCO3)nc2ccccc21	3	-3	6	-6	-9	3	x	x
COc1ccc(CCC(=O)Nc2nc3c(s2)CN(C)CC3)cc1OC	2	89*	0	83*	0	1	0	-3	mABHD4 conf=3
COc1cc(NC(=O)CNc2cccc(S(=O)(=O)N3CCOCC3)c2)cc(OC)c1	0	1	-5	-4	10	-3	x	x
COc1ccc(-c2csc(N(CCCN(C)C)C(=O)c3ccc(F)cc3)n2)cc1	2	6	-9	6	0	7	x	x
CC(C)=C(NC(=O)c1ccccc1Cl)C(=O)NCCc1nc2ccccc2[nH]1	3	4	1	0	-2	3	x	x
O=C(CCN1CCOCC1)N1CCCC(Nc2ccc(F)cc2)C1 (stereo not drawn)	18*	4	-1	15*	7	1	-2	-12	SIAE confirm=-2
Cc1ccn2c(NC3CCCCC3)c(-c3cccc(SC4CCCCC4)c3)nc2c1	7	31*!	-15	-6	-2	10	x	x	mABHD4 conf=25
CC(=O)c1ccc(NC(=O)C2CC(=O)N(Cc3ccccc3)C2)cc1 (stereo not drawn)	1	1	10	16*	2	6	-2	-3
Cc1cc2c(NC(=O)Nc3ccc(C(F)(F)F)cc3)cccc2nn1	-25	109*	35	108*	6	-2	12	11	mABHD4 conf=-101
Cc1ccc2c(C)c(C(=O)Nc3ccc(S(N)(=O)=O)cc3)oc2c1C	-331	-281	-254	26*	-2	5	4	-94
CN1CCS/C1=C/C=C1/SC(=S)N(Cc2ccccc2)C1=O	22*	86*	3	38*	1	-24	-15	16*	mABHD4 conf=20;SIAE confirm=22*
CN(C)c1ccc(NC(=O)Nc2ccc3c(c2)c(=O)n(C)n3Cc2ccc(Cl)cc2)cc1	27*	43*	x	1	-2	1	x	x	mABHD4 conf=26;SIAE confirm=15
CO[C@H]([C@H](C)/C=C/N(C)C=O)[C@@H](C)C(=O)CC[C@H](C)[C@H](O)[C@H](C)[C@H]1OC(=O)/C=C/C(C)=C/C[C@H](O)C[C@@H]2C=CC[C@@H](C[C@H](OC)[C@@H](CO)[C@@H](OC)C[C@@H](OC)[C@@H]1C)O2	5	1	x	-3	x	-3	x	x
Cc1nn(-c2ccccc2)c2c1C(c1ccc([N+](=O)[O-])cc1)C(C#N)=C(N)O2 (stereo not drawn)	9	42*	11	16*	-7	4	0	-2	mABHD4 conf=11
CCC(CC)C(=O)Nc1cccc(C(=O)Nc2ccc(S(=O)(=O)Nc3ccc(C)cc3)cc2)c1	-166	-138	-131	19*	24*	-3	-2	-8
CCCCNC(=S)NCc1ccc2c(c1)cc(C)n2C	3	13	13	2	3	4	x	x
COc1cc(NC(=O)CN(C)Cc2cccc(F)c2)c(C)cc1[N+](=O)[O-]	8	-3	3	17*	4	-2	9	3
SMILES	SIAE inh	ABHD4 inh	HTRA1 inhibitor	Tn6 DDE FP	TCR CD3 inh	Tn7 DDE FP	DDE Tn6 FP ctr	DDE Tn6 confirm	others
COc1ccc(CC(=O)NC(c2ccccc2)c2ccc(C)cc2)c(OC)c1 (stereo not drawn)	3	-2	-5	2	0	-4	x	x
Cc1ccc2c(c1)[C@H]1[C@H](CO2)[C@H](c2ccccc2)[C@]2(C)C(=O)N(Cc3ccc(Cl)cc3)CC(=O)N12	-6	-15	-43	-8	3	-7	x	x
CCCCCCCC(=O)NNC(=O)c1c(O)c2ccccc2[nH]c1=O	1	0	4	-4	15	7	x	x
CC/C(=C\C(=O)c1ccncc1)Nc1ccc(O)cc1	22*	75*	22	46*	51*	4	-2	-5	mABHD4 conf=38*;SIAE confirm=5
COc1ccc(CCC(=O)N2CCCC(Nc3ccc(C)c(C)c3)C2)cc1OC (stereo not drawn)	17*	1	-5	3	-2	9	x	x	SIAE confirm=5
CC(OC(=O)c1cccc(NS(C)(=O)=O)c1)C(=O)Nc1ccc2c(c1)OCO2 (stereo not drawn)	-5	0	6	-1	3	-6	x	x
N#C/C(=C/C1=C(N2CCOCC2)C(=C/c2ccc(Cl)cc2Cl)/CC1)C(=O)Nc1ccccc1F	-10	40*	-5	156*	5	4	0	11	mABHD4 conf=-19
Cc1ccn2c(NC3CCCCC3)c(-c3ccc(SC4CCCCC4)cc3)nc2c1	1	5	x	9	0	-9	x	x
CCn1c(CSc2nc3ccccc3s2)nnc1SCC(=O)c1ccc(Cl)cc1	-1	-1	-10	6	-3	0	x	x
CCOc1ccc(C2Nc3cccc4cccc(c34)N2)cc1OC	11	4	-2	-4	3	-3	x	x
COCCCNC(=O)CC[C@H]1O[C@@H](n2cnc3c(NC(=O)c4ccccc4)ncnc32)[C@H](O)[C@@H]1O	2	8	x	-4	3	1	x	x
Cc1cc2ccccc2n1CCNC(=O)Cc1cccc2ccccc12	22*	46*	36	46*	68*	-1	12	9	mABHD4 conf=-18;SIAE confirm=-2
O=c1ccn(C2CCCCC2)c(=O)[nH]1	-4	0	x	5	3	-7	x	x
CSCCC(NC(=O)c1ccccc1Br)C(=O)NNC(=O)c1cc(C)oc1C (stereo not drawn)	5	6	-6	2	5	-3	x	x

High-throughput results: PubChem, The Scripps Research Institute Molecular Screening Center
